Test results as given in ChEMBL document CHEMBL2380211, “Conformational restriction in a series of GPR119 agonists: differences in pharmacology between mouse and human” (Bioorg Med Chem Lett, 2013).
Values after ≈ are worked out from the molar mass of the structure shown. One block for each compound: values may come before it.

Experiments:
[1] = 1-octanol-aqueous phosphate buffer distribution coefficient, log D of the compound at pH 7.4 after 30 mins by shake-flask method; assay type: physicochemical
How it was run: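 Partition of compound between 1-octanol and aqueous phosphate buffer, pH 7.4.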

[2] = Intrinsic clearance in rat hepatocytes measured per 10^6 cells; assay type: ADME, cell-based, Hepatocyte; settings: read-out: CLH
Mus musculus = assay: Antidiabetic activity in C57BL6/JAX mouse assessed as reduction in blood glucose AUC at 50 mg/kg administered 30 mins prior to glucose challenge measured up to 90 mins by OGTT relative to control; assay type: functional; parameters: scale not given: the % may be the effect or the level left
How it was run: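 C57BL6/JAX mice given compound at 50 mg/kg, 30 min before a 2 g/kg oral glucose load. Blood glucose followed to 90 min. Value is the % reduction in blood glucose AUC.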

[3] = Half life in rat at 2 mg/kg, iv; assay type: ADME, organism-based; parameters: dose 2 mg/kg, route intravenous; settings: in vivo
How it was run: (§1)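 Rats dosed at 2 mg/kg IV in 5% DMSO:95% hydroxypropyl beta cyclodextrin, and at 5 mg/kg orally as a 0.1% pluronic F127 suspension, both at 5 mL/kg.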

[4] = Oral bioavailability in rat at 5 mg/kg; assay type: ADME, organism-based; settings: in vivo; how it was run: as §1
[5] = Apparent permeability from basolateral to apical side in MDCK cells at 10 uM; assay type: ADME, cell-based, Canis lupus familiaris; settings: dog
How it was run: (§2)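 Compound incubated at 10 µM with cultured MDCK epithelial cells. Apparent permeability measured in both directions, A-B and B-A.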

[6] = AUC in rat at 2 mg/kg, iv and 5 mg/kg, po; assay type: ADME, organism-based; settings: plasma; how it was run: as §1
[7] = Half life in rat at 5 mg/kg, po; assay type: ADME, organism-based; parameters: dose 5 mg/kg, route oral; settings: in vivo; how it was run: as §1
[8] = Volume of distribution at steady state in rat at 2 mg/kg, iv and 5 mg/kg, po; assay type: ADME, organism-based; settings: in vivo, read-out: Vdss; how it was run: as §1
[9] = Apparent permeability from apical to basolateral side in MDCK cells at 10 uM; assay type: ADME, cell-based, Canis lupus familiaris; settings: dog; how it was run: as §2
[10] = Plasma clearance in rat at 2 mg/kg, iv and 5 mg/kg, po; assay type: ADME, organism-based; how it was run: as §1
[11] = target: T1, Glucose-dependent insulinotropic receptor (Mus musculus, UniProt Q7TQP3); assay: Displacement of [3H]-N-(2-fluoro-4-methylsulfonyl-phenyl)-6-[4-(3-isopropyl-1,2,4-oxadiazol-5-yl)-1-piperidyl]-5-nitro-pyrimidin-4-amine from mouse GPR119 overexpressed in baculovirus infected Sf21 cell membranes after 120 mins by scintillation counting analysis
T1 sequence (Q7TQP3 whole entry): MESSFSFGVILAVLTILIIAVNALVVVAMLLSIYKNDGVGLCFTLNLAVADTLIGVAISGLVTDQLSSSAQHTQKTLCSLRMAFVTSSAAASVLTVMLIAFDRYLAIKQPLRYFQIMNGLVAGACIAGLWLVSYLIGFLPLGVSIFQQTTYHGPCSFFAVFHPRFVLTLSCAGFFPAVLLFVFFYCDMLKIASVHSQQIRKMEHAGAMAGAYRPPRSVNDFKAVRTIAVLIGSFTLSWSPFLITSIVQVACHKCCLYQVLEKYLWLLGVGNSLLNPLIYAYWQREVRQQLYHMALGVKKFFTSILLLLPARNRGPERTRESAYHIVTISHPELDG

[12] = target: T2, Glucose-dependent insulinotropic receptor (Homo sapiens, UniProt Q8TDV5); assay: Agonist activity at human GPR119 overexpressed in HEK293S cells assessed as change in cAMP level after 45 mins by HTRF assay; assay type: functional, cell-based
T2 sequence (Q8TDV5 whole entry): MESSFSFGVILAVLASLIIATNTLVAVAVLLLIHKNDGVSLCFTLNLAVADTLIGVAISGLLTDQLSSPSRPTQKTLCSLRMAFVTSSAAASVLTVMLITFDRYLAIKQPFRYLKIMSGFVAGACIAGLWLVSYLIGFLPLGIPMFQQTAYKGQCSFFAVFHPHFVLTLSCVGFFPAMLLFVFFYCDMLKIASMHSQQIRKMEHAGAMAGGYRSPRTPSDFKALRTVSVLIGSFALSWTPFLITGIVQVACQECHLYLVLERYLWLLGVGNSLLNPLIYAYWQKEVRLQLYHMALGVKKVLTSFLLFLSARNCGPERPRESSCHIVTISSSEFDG

[13] = target: T2, Glucose-dependent insulinotropic receptor; assay: Displacement of [3H]-N-(2-fluoro-4-methylsulfonyl-phenyl)-6-[4-(3-isopropyl-1,2,4-oxadiazol-5-yl)-1-piperidyl]-5-nitro-pyrimidin-4-amine from human GPR119 overexpressed in baculovirus infected Sf21 cell membranes after 120 mins by scintillation counting analysis
[14] = target: T1, Glucose-dependent insulinotropic receptor; assay: Agonist activity at mouse GPR119 overexpressed in HEK293S cells assessed as change in cAMP level after 45 mins by HTRF assay; assay type: functional, cell-based
[15] = Fraction unbound in mouse plasma by equilibrium dialysis method; assay type: ADME, cell-free
Cytochrome P450 2C9 = Cytochrome P450 2C9 (Homo sapiens, UniProt P11712); assay: Inhibition of CYP2C9 (unknown origin); assay type: ADME
[16] = Aqueous solubility of the compound in phosphate buffer at pH 7.4 at 25 degC after 24 hrs by LC-UV analysis; assay type: physicochemical
Cytochrome P450 2C19 = Cytochrome P450 2C19 (Homo sapiens, UniProt P33261); assay: Inhibition of CYP2C19 (unknown origin); assay type: ADME
Cytochrome P450 2D6 = Cytochrome P450 2D6 (Homo sapiens, UniProt P10635); assay: Inhibition of CYP2D6 (unknown origin); assay type: ADME
Cytochrome P450 1A2 = target: T3, Cytochrome P450 1A2 (Homo sapiens, UniProt P05177); assay: Inhibition of CYP1A2 (unknown origin); assay type: ADME
T3 sequence (P05177 whole entry): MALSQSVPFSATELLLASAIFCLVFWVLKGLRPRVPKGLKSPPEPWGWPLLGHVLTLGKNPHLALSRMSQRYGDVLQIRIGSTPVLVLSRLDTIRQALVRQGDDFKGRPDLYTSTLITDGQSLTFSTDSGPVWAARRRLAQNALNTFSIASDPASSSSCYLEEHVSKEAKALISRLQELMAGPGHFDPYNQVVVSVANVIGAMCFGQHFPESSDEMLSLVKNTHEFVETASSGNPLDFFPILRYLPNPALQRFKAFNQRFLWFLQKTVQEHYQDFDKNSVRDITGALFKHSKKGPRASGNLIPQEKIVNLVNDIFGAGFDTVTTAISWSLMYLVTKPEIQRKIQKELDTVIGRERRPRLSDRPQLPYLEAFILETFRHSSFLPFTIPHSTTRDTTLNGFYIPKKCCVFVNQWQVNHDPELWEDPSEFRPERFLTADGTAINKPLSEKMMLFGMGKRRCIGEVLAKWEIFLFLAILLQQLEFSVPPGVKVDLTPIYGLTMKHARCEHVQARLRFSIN

[17] = target: Voltage-gated inwardly rectifying potassium channel KCNH2 (Homo sapiens, UniProt Q12809); assay: Inhibition of human ERG by IonWorks assay
[18] = Fraction unbound in rat plasma by equilibrium dialysis method; assay type: ADME, cell-free
Cytochrome P450 3A4 = Cytochrome P450 3A4 (Homo sapiens, UniProt P08684); assay: Inhibition of CYP3A4 (unknown origin); assay type: ADME
Sequence of Cytochrome P450 3A4 (P08684 whole entry): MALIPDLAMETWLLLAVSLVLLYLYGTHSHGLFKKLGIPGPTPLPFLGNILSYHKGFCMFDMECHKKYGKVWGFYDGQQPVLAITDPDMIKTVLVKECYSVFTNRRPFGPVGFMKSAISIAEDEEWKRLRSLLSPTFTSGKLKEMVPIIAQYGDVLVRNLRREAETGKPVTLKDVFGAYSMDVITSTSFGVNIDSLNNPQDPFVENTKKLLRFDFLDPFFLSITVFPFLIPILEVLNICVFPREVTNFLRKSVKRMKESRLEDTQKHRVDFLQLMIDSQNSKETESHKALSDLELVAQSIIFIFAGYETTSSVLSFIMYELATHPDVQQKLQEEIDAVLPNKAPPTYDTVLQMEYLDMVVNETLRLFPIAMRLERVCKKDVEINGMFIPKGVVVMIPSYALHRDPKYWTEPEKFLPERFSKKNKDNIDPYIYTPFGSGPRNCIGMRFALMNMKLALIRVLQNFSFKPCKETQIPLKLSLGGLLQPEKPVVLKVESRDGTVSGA

Sequence of Cytochrome P450 2C19 (P33261 whole entry): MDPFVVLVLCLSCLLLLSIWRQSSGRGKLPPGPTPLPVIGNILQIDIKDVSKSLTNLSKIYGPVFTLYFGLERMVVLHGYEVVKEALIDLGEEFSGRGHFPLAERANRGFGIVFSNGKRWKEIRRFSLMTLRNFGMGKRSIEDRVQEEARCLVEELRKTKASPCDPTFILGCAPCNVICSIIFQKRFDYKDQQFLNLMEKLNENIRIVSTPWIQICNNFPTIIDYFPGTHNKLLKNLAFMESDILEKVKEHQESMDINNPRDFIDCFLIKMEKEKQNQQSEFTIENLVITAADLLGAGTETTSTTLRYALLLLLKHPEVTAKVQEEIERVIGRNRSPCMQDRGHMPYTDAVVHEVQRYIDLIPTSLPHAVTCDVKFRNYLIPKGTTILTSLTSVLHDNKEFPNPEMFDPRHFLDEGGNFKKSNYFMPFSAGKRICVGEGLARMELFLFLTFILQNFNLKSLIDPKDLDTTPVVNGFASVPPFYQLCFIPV
Sequence of Cytochrome P450 2C9 (P11712 whole entry): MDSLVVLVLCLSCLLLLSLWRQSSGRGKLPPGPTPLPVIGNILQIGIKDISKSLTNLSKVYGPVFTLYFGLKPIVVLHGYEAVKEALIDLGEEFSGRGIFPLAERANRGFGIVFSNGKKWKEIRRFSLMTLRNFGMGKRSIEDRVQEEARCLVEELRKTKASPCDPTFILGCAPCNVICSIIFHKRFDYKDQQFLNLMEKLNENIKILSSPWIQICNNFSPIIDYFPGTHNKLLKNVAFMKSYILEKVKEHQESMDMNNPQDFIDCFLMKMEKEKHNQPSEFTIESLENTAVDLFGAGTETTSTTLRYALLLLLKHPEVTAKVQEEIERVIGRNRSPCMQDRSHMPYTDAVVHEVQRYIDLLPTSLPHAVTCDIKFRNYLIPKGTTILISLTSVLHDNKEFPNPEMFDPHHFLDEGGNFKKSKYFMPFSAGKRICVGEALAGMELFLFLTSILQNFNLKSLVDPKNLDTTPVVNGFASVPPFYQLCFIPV
Sequence of Cytochrome P450 2D6 (P10635 whole entry): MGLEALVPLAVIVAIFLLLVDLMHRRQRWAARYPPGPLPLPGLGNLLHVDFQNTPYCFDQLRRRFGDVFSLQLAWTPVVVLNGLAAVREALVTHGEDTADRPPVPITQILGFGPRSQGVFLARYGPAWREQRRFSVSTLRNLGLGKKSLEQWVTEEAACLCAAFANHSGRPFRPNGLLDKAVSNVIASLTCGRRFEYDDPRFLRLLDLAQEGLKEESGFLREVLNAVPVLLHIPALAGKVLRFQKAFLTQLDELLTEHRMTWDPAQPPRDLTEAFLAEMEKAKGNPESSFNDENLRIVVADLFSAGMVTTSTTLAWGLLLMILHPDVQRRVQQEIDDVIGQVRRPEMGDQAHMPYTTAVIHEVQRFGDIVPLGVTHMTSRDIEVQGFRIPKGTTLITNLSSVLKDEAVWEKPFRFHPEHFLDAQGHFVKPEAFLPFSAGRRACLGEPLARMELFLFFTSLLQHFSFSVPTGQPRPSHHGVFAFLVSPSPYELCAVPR
Sequence of Voltage-gated inwardly rectifying potassium channel KCNH2 (Q12809 whole entry): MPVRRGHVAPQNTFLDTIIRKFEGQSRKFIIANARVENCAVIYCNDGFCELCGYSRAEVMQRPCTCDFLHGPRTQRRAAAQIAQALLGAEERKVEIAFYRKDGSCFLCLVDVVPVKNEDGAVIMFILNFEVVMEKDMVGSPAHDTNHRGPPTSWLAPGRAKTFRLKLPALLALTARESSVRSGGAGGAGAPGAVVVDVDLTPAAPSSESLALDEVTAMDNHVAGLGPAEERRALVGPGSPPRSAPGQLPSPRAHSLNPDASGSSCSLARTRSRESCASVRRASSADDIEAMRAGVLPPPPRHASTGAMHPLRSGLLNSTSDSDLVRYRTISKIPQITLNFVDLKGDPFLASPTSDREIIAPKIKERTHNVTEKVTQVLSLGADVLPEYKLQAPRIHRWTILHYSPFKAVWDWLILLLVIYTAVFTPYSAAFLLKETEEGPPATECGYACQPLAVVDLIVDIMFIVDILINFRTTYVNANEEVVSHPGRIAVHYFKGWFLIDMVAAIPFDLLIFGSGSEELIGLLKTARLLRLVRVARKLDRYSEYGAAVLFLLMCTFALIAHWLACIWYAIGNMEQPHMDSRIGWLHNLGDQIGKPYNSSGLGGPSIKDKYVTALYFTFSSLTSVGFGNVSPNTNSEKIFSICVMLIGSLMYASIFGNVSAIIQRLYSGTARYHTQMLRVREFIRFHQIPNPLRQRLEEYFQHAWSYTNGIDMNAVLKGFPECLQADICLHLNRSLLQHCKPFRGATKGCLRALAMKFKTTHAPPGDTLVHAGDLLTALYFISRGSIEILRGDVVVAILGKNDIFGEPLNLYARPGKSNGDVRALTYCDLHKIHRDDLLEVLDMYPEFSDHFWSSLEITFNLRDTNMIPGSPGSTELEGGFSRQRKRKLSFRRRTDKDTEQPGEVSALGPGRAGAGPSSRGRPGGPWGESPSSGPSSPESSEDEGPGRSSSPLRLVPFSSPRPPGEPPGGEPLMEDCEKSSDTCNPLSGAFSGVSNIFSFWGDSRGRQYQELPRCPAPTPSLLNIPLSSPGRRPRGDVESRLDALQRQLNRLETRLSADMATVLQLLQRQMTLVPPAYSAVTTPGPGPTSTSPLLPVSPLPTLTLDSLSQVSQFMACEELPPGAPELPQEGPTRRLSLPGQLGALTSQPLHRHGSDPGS

logD at 0.5 h [1]: 3 | hepatocyte CLint [2]: 27 µL/min/1e6 cells | half-life [3]: 84 min | bioavailability [4]: 27% | Papp B→A at 10 µM [5]: 10 ×10⁻⁶ cm/s | AUC [6]: 3.2 µM·h | half-life [7]: 132 min | Vd [8]: 1.1 L/kg | Papp A→B at 10 µM [9]: 19 ×10⁻⁶ cm/s | clearance [10]: 14 mL/min/kg
SMILES: C[C@@H]1CN(C(=O)OCC(F)(F)F)CCN1c1ncc(OCc2ccncc2C#N)cn1
Activity (Mus musculus): 10%

SMILES: CC(C)(C)OC(=O)N1CC2CCC(C1)N2c1ncc(OCc2ccc(S(C)(=O)=O)cc2)cn1
IC50 [11]: 72 nM | EC50 [12]: 79 nM | IC50 [13]: 92 nM

SMILES: CC(C)(C)OC(=O)N1C2CCC1CN(c1ncc(OCc3ccc(S(C)(=O)=O)cc3)cn1)C2
IC50 [11]: 5 nM | EC50 [12]: 11 nM | IC50 [13]: 3 nM

SMILES: CC(C)(C)OC(=O)N1C2CCC1CN(c1ncc(OCc3ccncc3C#N)cn1)C2
IC50 [11]: 9 nM | EC50 [12]: 4 nM | IC50 [13]: 1 nM

SMILES: N#Cc1cnccc1COc1cnc(N2CCN(C(=O)OC3CC(F)(F)C3(F)F)CC2)nc1 (configuration not stated)
Activity (Mus musculus): 30% | EC50 [14]: 252 nM | IC50 [11]: 758 nM | EC50 [12]: 20 nM | IC50 [13]: 25 nM

SMILES: C[C@@H]1CN(C(=O)OC2CC(F)(F)C2(F)F)CCN1c1ncc(OCc2ccncc2C#N)cn1 (some centres not stated)
EC50 [14]: 84 nM | IC50 [11]: 694 nM | EC50 [12]: 6 nM | IC50 [13]: 6 nM

SMILES: N#Cc1cnccc1COc1cnc(N2CC3CCC(C2)N3C(=O)OC2CC(F)(F)C2(F)F)nc1 (configuration not stated)
Activity (Mus musculus): 3% | IC50 [11]: 65 nM | EC50 [12]: 7 nM | IC50 [13]: 9 nM

SMILES: N#Cc1cnccc1COc1cnc(N2CCN(C(=O)OCC(F)(F)F)CC2)nc1
fraction unbound [15]: 0.094 | logD at 0.5 h [1]: 3 | IC50 (Cytochrome P450 2C9): > 30 µM | solubility at 24 h [16]: 3.3 µM (≈ 1.39 µg/mL) | IC50 (Cytochrome P450 2C19): > 30 µM | hepatocyte CLint [2]: 12 µL/min/1e6 cells | Activity (Mus musculus): 21% | half-life [3]: 234 min | IC50 (Cytochrome P450 2D6): > 30 µM | bioavailability [4]: 48% | IC50 (Cytochrome P450 1A2): > 30 µM | EC50 [14]: 698 nM | AUC [6]: 4 µM·h | IC50 [11]: 4990 nM | EC50 [12]: 47 nM | IC50 [13]: 18 nM | half-life [7]: 126 min | Vd [8]: 5.3 L/kg | Papp A→B at 10 µM [9]: 32 ×10⁻⁶ cm/s | IC50 [17]: 10 µM | clearance [10]: 22 mL/min/kg | fraction unbound [18]: 0.051 | IC50 (Cytochrome P450 3A4): > 30 µM

SMILES: N#Cc1cnccc1COc1cnc(N2CC3CCC(C2)N3C(=O)OCC(F)(F)F)nc1
fraction unbound [15]: 0.096 | logD at 0.5 h [1]: 3 | IC50 (Cytochrome P450 2C9): > 30 µM | solubility at 24 h [16]: 3.8 µM (≈ 1.7 µg/mL) | IC50 (Cytochrome P450 2C19): > 30 µM | hepatocyte CLint [2]: 13 µL/min/1e6 cells | Activity (Mus musculus): 6% | half-life [3]: 102 min | IC50 (Cytochrome P450 2D6): > 30 µM | bioavailability [4]: 17% | Papp B→A at 10 µM [5]: 20 ×10⁻⁶ cm/s | IC50 (Cytochrome P450 1A2): > 30 µM | EC50 [14]: 20 nM | AUC [6]: 2.1 µM·h | IC50 [11]: 104 nM | EC50 [12]: 9 nM | IC50 [13]: 8 nM | half-life [7]: 156 min | Vd [8]: 1 L/kg | Papp A→B at 10 µM [9]: 25 ×10⁻⁶ cm/s | clearance [10]: 11 mL/min/kg | fraction unbound [18]: 0.065 | IC50 (Cytochrome P450 3A4): > 30 µM

SMILES: CC(C)c1nc(N2CCN(c3ncc(OCc4ccncc4C#N)cn3)CC2)no1
EC50 [14]: 242 nM | IC50 [11]: 2720 nM | EC50 [12]: 19 nM | IC50 [13]: 12 nM

SMILES: CC(C)c1nc(N2C3CCC2CN(c2ncc(OCc4ccncc4C#N)cn2)C3)no1
EC50 [14]: 45 nM | IC50 [11]: 122 nM | EC50 [12]: 11 nM | IC50 [13]: 4 nM
